# Source: the M2OR odorant receptor database
# Changes are numbered by the printed parent chain.
# Tested on: T1, A0A140T8K0
# T1 sequence (whole entry): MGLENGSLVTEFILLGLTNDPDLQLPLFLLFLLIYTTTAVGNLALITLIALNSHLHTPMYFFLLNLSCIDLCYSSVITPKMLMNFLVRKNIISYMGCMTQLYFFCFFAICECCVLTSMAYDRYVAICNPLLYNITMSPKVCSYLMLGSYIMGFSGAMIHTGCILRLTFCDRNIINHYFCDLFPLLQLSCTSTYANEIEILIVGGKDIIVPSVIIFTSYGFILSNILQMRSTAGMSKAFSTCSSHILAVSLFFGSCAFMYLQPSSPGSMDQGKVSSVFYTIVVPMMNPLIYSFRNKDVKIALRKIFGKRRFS
# Conditions: stereoisomer not certain
# In short: (§1)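 Assay methods differ from source to source, frequently being transient luciferase assays in mammalian cell lines. For each receptor–molecule pair, the label responsive (active) applies when the original authors judged the measured signal statistically different from baseline, and non-responsive (inactive) applies otherwise.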
row,SMILES,odorant receptor agonist call
1,CC(C)=CCCC(C)=CCO,inactive
2,CCC(C)c1nccnc1OC (configuration not stated),inactive
3,O=C(c1ccccc1)c1ccccc1,inactive
4,COc1cnccn1,inactive
5,CC(C)=CCCC(C)CCO (configuration not stated),inactive
6,CCc1ncc(C)nc1CC,inactive
7,COc1nccnc1C(C)C,inactive
8,C=CCOC(=O)CCCCCC,inactive
9,CCc1nccnc1CC,inactive
10,CCCCCC1=C(C)CCC1=O,inactive
11,CCC(=O)C(=O)CC,inactive
12,CC(=O)OCC=C(C)C,inactive
13,CCCCCCCC(C)=O,inactive

# Tested on: T2, A0A140T8K4
# T2 sequence (whole entry): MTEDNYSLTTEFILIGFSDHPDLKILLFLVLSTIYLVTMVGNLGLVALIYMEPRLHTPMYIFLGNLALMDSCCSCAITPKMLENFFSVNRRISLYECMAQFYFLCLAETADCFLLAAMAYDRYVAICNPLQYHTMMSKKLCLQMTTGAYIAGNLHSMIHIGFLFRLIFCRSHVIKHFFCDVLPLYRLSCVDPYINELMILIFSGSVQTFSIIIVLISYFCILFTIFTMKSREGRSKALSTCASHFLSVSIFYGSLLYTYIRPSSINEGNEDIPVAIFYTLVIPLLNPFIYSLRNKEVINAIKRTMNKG
# Conditions: stereoisomer not certain
# In short: as §1
row,SMILES,odorant receptor agonist call
1,Cc1cncc(C)n1,inactive
2,COc1nccnc1CC(C)C,inactive
3,CCc1nccnc1OC,inactive
4,Cc1nccnc1C,inactive
5,CC(C)=CCCC(C)=CCO,inactive
6,CCC(C)c1nccnc1OC (configuration not stated),inactive
7,CC(=O)c1nccnc1C,inactive
8,Cc1cnc(C)cn1,inactive
9,Cc1cnc(C)c(C)n1,inactive
10,O=C(c1ccccc1)c1ccccc1,inactive
11,CCc1cnc(C)c(C)n1,active
12,CCC(C(=O)O)c1ccccc1 (configuration not stated),inactive
13,C=Cc1cnccn1,inactive
14,CCCC(C)=O,inactive
15,CCCCOC(=O)C(C)OC(=O)CCC (configuration not stated),inactive
16,COc1cnccn1,inactive
17,CC(C)=CCCC(C)CCO (configuration not stated),inactive
18,CCc1ncc(C)nc1CC,inactive

row,SMILES,odorant receptor agonist call
1,COc1nccnc1C(C)C,inactive
2,C=CCOC(=O)CCCCCC,inactive
3,CCc1nccnc1CC,inactive
4,CCCCCC1=C(C)CCC1=O,inactive
5,CCCCCCCC(=O)[O-].[H+],inactive
6,CC1CCc2nccnc21 (configuration not stated),inactive
7,CCC(=O)C(=O)CC,inactive
8,CC(=O)OCC=C(C)C,inactive
9,CCc1nccnc1C(C)=O,inactive
10,CCCCCCCC(C)=O,inactive
11,CCCCCO,inactive
12,COC1=C(C)OC(C)C1=O (configuration not stated),inactive
13,Cc1cnccn1,inactive
14,CC1=NC(C)C(C)S1 (configuration not stated),active
15,CCc1nccnc1C,inactive
16,CCCCCCC(=O)[O-].[H+],inactive
17,CC(=O)c1cnccn1,inactive
18,O=c1ccc2ccccc2o1,inactive

# Tested on: T3, A0A1L1SVG7
# T3 sequence (whole entry): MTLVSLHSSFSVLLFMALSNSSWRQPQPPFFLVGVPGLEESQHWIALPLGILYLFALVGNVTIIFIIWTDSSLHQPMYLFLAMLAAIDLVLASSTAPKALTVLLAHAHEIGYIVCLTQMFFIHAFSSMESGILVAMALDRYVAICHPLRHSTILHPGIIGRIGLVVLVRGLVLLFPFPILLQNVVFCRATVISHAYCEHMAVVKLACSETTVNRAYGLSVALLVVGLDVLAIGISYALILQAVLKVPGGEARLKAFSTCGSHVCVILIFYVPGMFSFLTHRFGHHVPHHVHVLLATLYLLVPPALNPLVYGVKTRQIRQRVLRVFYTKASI
# Conditions: stereoisomer not certain
# In short: as §1
row,SMILES,odorant receptor agonist call
1,CC(C)=CCCC(C)=CCO,inactive
2,O=C(c1ccccc1)c1ccccc1,inactive
3,CCC(C(=O)O)c1ccccc1 (configuration not stated),inactive
4,CCCC(C)=O,inactive
5,CCCCOC(=O)C(C)OC(=O)CCC (configuration not stated),inactive
6,CC(C)=CCCC(C)CCO (configuration not stated),inactive
7,C=CCOC(=O)CCCCCC,inactive
8,CCCCCC1=C(C)CCC1=O,inactive
9,CCCCCCCC(=O)[O-].[H+],inactive
10,CCC(=O)C(=O)CC,inactive
11,CC(=O)OCC=C(C)C,inactive
12,CCCCCCCC(C)=O,inactive
13,CCCCCO,inactive
14,CCCCCCC(=O)[O-].[H+],inactive
15,O=c1ccc2ccccc2o1,inactive

# Tested on: T4, A0A2J8MY22
# T4 sequence (whole entry): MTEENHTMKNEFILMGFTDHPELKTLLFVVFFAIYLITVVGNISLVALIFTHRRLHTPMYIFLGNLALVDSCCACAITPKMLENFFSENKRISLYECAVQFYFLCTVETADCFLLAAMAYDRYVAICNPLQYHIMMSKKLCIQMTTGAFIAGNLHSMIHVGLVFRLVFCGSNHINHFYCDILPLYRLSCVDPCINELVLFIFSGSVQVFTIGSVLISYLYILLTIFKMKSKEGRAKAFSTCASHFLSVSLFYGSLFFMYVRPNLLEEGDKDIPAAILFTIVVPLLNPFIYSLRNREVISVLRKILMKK
# Conditions: stereoisomer not certain
# In short: as §1
row,SMILES,odorant receptor agonist call
1,Cc1cncc(C)n1,active
2,COc1nccnc1CC(C)C,active
3,CCc1nccnc1OC,active
4,Cc1nccnc1C,active
5,CCC(C)c1nccnc1OC (configuration not stated),active
6,CC(=O)c1nccnc1C,active
7,Cc1cnc(C)cn1,active
8,Cc1cnc(C)c(C)n1,active
9,CCc1cnc(C)c(C)n1,active
10,C=Cc1cnccn1,active
11,COc1cnccn1,active
12,CCc1ncc(C)nc1CC,active
13,COc1nccnc1C(C)C,active
14,CCc1nccnc1CC,active
15,CC1CCc2nccnc21 (configuration not stated),active
16,CCc1nccnc1C(C)=O,active
17,COC1=C(C)OC(C)C1=O (configuration not stated),active
18,Cc1cnccn1,active
19,CC1=NC(C)C(C)S1 (configuration not stated),active
20,CCc1nccnc1C,active
21,CC(=O)c1cnccn1,active

# Tested on: T5, A0A2R8ZIW4
# T5 sequence (whole entry): T4 sequence (whole entry) with V39I, I280V
# Conditions: stereoisomer not certain
# In short: as §1
row,SMILES,odorant receptor agonist call
1,Cc1cncc(C)n1,active
2,COc1nccnc1CC(C)C,active
3,CCc1nccnc1OC,active
4,Cc1nccnc1C,active
5,CCC(C)c1nccnc1OC (configuration not stated),active
6,CC(=O)c1nccnc1C,active
7,Cc1cnc(C)cn1,active
8,Cc1cnc(C)c(C)n1,active
9,CCc1cnc(C)c(C)n1,inactive
10,C=Cc1cnccn1,active
11,COc1cnccn1,active
12,CCc1ncc(C)nc1CC,active
13,COc1nccnc1C(C)C,active
14,CCc1nccnc1CC,active
15,CC1CCc2nccnc21 (configuration not stated),active
16,CCc1nccnc1C(C)=O,active
17,COC1=C(C)OC(C)C1=O (configuration not stated),inactive
18,Cc1cnccn1,active
19,CC1=NC(C)C(C)S1 (configuration not stated),active
20,CCc1nccnc1C,active
21,CC(=O)c1cnccn1,active

# Tested on: T6, A0A3Q7SVK8
# T6 sequence (whole entry): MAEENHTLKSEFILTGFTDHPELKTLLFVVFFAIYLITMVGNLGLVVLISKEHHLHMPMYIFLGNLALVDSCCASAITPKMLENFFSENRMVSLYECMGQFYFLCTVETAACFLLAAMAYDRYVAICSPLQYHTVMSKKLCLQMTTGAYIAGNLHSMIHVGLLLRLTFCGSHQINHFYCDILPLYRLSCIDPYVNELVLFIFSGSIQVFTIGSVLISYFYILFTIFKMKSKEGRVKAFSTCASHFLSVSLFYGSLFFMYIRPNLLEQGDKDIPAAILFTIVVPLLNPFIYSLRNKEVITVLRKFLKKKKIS
# Conditions: stereoisomer not certain
# In short: as §1
row,SMILES,odorant receptor agonist call
1,Cc1cncc(C)n1,active
2,COc1nccnc1CC(C)C,active
3,CCc1nccnc1OC,active
4,Cc1nccnc1C,active
5,CCC(C)c1nccnc1OC (configuration not stated),active
6,CC(=O)c1nccnc1C,active
7,Cc1cnc(C)cn1,active
8,Cc1cnc(C)c(C)n1,active
9,CCc1cnc(C)c(C)n1,inactive
10,C=Cc1cnccn1,active
11,COc1cnccn1,active
12,CCc1ncc(C)nc1CC,active
13,COc1nccnc1C(C)C,active
14,CCc1nccnc1CC,active
15,CC1CCc2nccnc21 (configuration not stated),active
16,CCc1nccnc1C(C)=O,active
17,COC1=C(C)OC(C)C1=O (configuration not stated),inactive
18,Cc1cnccn1,active
19,CC1=NC(C)C(C)S1 (configuration not stated),active
20,CCc1nccnc1C,active
21,CC(=O)c1cnccn1,active
